The structures appear in SMILES notation.

We go through 25 compounds from ChEMBL document CHEMBL3997826, “Discovery and characterization of novel indole and 7-azaindole derivatives as inhibitors of β-amyloid-42 aggregation for the treatment of Alzheimer's disease” (Bioorg Med Chem Lett, 2017).

Series [1] addresses T1, Amyloid-beta precursor protein (Homo sapiens, UniProt P05067). Nature of the series: Inhibition of HFIP-pretreated amyloid beta (1 to 42 residues) (unknown origin) aggregation at 1:10 protein to compound ratio after 24 hrs by ThT fluorescence assay relative to control. Particulars: concentration not given here. In a few lines: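 A crude Aβ1-42 peptide film at 33 µM was mixed with compound at 330 µM, a 1:10 molar ratio, and aggregation was read by thioflavin-T fluorescence. Values are percent of the DMSO-only Aβ1-42 aggregation control, as the mean ± SD of two independent experiments.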

For series [2], the target named is T1, Amyloid-beta precursor protein. The series can be described thus: Inhibition of HFIP-pretreated amyloid beta (1 to 42 residues) (unknown origin) aggregation after 24 hrs by ThT fluorescence assay.
A short description of series [3]: Metabolic stability in human liver microsomes assessed as parent compound remaining after 1 hr. Particulars: read-out: Stability. The series is classed as ADME, microsome. In a few lines:
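Compounds were incubated with human or mouse liver microsomes for 1 h at 37 °C. The read-out was the percentage of parent compound remaining.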

Series [4] is described as follows: Permeability from apical to basolateral side in human Caco2 cells. The format is ADME, cell-based. Particulars: Caco-2, read-out: permeability. The method in brief:
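Apical-to-basolateral permeability was reported in cm/s. The efflux ratio was used to judge P-gp substrate status.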

A short description of series [5]: Half life in human liver microsomes. The series is classed as ADME, microsome.
The subject of the next series is Liver. Nature of the series: Drug metabolism in human liver microsomes assessed as oxidation of indole-3 position. The format is ADME, microsome.

T1 sequence (P05067 whole entry, the tested form may be a part): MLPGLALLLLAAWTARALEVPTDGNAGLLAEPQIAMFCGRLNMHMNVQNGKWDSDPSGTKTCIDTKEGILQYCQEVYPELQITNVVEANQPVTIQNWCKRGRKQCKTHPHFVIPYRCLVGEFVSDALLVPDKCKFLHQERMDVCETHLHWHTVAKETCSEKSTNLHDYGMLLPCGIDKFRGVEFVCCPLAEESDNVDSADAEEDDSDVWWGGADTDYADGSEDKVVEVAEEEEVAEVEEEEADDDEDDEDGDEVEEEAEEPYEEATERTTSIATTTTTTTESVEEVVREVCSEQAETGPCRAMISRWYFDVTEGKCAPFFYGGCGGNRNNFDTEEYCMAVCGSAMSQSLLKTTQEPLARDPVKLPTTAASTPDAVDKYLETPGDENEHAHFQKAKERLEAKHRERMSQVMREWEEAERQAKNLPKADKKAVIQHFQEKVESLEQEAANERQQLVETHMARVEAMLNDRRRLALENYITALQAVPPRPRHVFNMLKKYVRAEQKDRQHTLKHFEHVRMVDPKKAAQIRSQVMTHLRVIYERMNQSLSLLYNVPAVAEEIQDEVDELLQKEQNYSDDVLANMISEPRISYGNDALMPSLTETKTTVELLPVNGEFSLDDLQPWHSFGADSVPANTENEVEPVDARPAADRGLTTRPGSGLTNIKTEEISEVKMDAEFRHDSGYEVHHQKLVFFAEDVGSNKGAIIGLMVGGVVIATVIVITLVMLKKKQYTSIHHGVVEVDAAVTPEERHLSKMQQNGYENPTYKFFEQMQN

As to `Cn1cc(C2CCNCC2)c2ccc(Nc3ccc(F)c(F)c3)cc21`, in series [1], the inhibition is 81 to 93%. Also, in series [2], the IC50 stood at 42 µM.

Turning to `c1cc2cc(Nc3ccc4cc[nH]c4n3)cnc2[nH]1`, in series [1], the inhibition was determined as 86%.

`c1cc2ccc(Nc3ccc4cc[nH]c4c3)cc2[nH]1`: in series [1], the inhibition was 96%.

As for `Fc1ccc(Nc2ccc3c(C4CCNCC4)c[nH]c3n2)cc1F`, the inhibition in series [1] fell in the range of 81 to 93%. Besides, the IC50 in series [2] worked out at 30 µM.

As for `Fc1cc(F)cc(Nc2cnc3cc[nH]c3c2)c1`, in series [1], the inhibition was determined as 52%.

With `Fc1ccc(Nc2ccc3c(C4CCNCC4)c[nH]c3c2)cc1F`, the inhibition in series [1] lay within 81 to 93%. Moreover, the IC50 in series [2] came to 24 µM.

On to `c1cc2c(C3CCNCC3)c[nH]c2cc1Nc1ccc2c(C3CCNCC3)c[nH]c2c1`, for which the inhibition in series [1] was greater than 90%. Moreover, the remaining at 1 h in series [3] amounted to 89%. Moreover, the Papp A→B in series [4] stood at 0.01 ×10⁻⁶ cm/s.

Consider `COc1ccc(Nc2ccc3c(C4CCN(C)CC4)c[nH]c3c2)cc1OC`, for which the inhibition in series [1] was 81 to 93%. Further, the IC50 in series [2] came to 25 µM.

Turning to `c1cc2c(C3CCNCC3)c[nH]c2cc1Nc1ccc2c(C3CCNCC3)c[nH]c2n1`, the inhibition in series [1] is greater than 90%. Further, in series [2], the IC50 worked out at 25.6 µM.

As for `c1cc2ccc(Nc3ccc4cc[nH]c4n3)cc2[nH]1`, the inhibition in series [1] worked out at 75%.

With `FC(F)(F)c1ccc(Nc2ccc3c(C4CCNCC4)c[nH]c3c2)cn1`, the inhibition in series [1] lay in the range of 81 to 93%. In addition, the IC50 in series [2] came out at 24 µM.

As to `CN1CCC(c2c[nH]c3cc(Nc4ccc5[nH]cc(C6CCN(C)CC6)c5c4)ccc23)CC1`, the inhibition in series [1] is greater than 90%. For the same compound, the 50% inhibitory concentration (IC50) in series [2] was 15.3 µM.

In the case of `c1cc2cc(Nc3ccc4cc[nH]c4c3)ccc2[nH]1`, the inhibition in series [1] came to 94%.

Regarding `N#Cc1c[nH]c2nc(Nc3ccc4c(C5CCNCC5)c[nH]c4c3)ccc12`, the inhibition in series [1] was greater than 90%. Besides, in series [2], the IC50 was 17.8 µM.

On to `CN1CCC(c2c[nH]c3ccc(Nc4ccc5c(C6CCNCC6)c[nH]c5n4)cc23)CC1`, for which, in series [1], the inhibition is greater than 90%. Besides, the remaining at 1 h in series [3] is 95%. The Papp A→B in series [4] stood at 0.02 ×10⁻⁶ cm/s.

In the case of `c1cc2ncc(Nc3ccc4cc[nH]c4n3)cc2[nH]1`, in series [1], the inhibition came to 98%. Further, the half-life in series [5] is 11 min. In the series with Liver, the Drug metabolism result is on record as “Metabolite_Detected”. In addition, in series [2], the IC50 was 23.8 µM.

Take `CN1CCC(c2c[nH]c3cc(Nc4ccc5c(C6CCN(C)CC6)c[nH]c5c4)ccc23)CC1`: the inhibition in series [1] was greater than 90%.

For the compound `Fc1ccc(Nc2ccc3cc[nH]c3n2)cc1`, in series [1], the inhibition was found to be 52%.

As for `c1ccc(Nc2ccc3cc[nH]c3n2)nc1`, the inhibition in series [1] worked out at 71%.

Take `CN1CCC(c2c[nH]c3cc(Nc4ccc(F)c(F)c4)ccc23)CC1`: the inhibition in series [1] was 81 to 93%. Further, the IC50 in series [2] is 48 µM.

For the compound `c1cc2cc(Nc3ccc4cc[nH]c4n3)ccc2[nH]1`, the inhibition in series [1] amounted to 97%.

Turning to `c1cc2ccc(Nc3ccc4cc[nH]c4n3)nc2[nH]1`, the inhibition in series [1] was found to be 75%.

With `c1cc2c(C3CCNCC3)c[nH]c2cc1Nc1ccc2[nH]cc(C3CCNCC3)c2c1`, the inhibition in series [1] was greater than 90%. The IC50 in series [2] was found to be 26.6 µM.

With `c1cc2ccc(NC3CCNCC3)nc2[nH]1`, the inhibition in series [1] was determined as 48%.

`Fc1cc(F)cc(Nc2ccc3cc[nH]c3n2)c1`: the inhibition in series [1] was found to be 60%.
